Screening data: PubChem BioAssay, Broad Institute
FN deposit inh: inhibitors of fibronectin matrix deposition, primary screen, AH1F cells, Alexa488-fibronectin fluorescence, plate reader; AH1F fibroblasts, overnight; inhibition, % at 12.6 µM; 350,000 compounds, 0.086% hits;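 active = mean inhibition across replicates of 30% or more, regardless of how many single replicates reach that level; inconclusive = mean under 30% yet at least half of replicates reach 30%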;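 also: positive control wells lacked labelled fibronectin entirely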
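Measured by – fluorescence 485/525 nm · System – AH1F fibroblast monolayer, labelled fibronectin deposition · Amount – 10000 cells per well · Buffer or medium – serum-reduced DMEM (2% serum) · Doses – single dose, pinned · Also added – fluorescent fibronectin at 24 nM final · Schedule – 1 h cell attachment, overnight exposure to compound and label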
RAD52 anneal inh: RAD52 DNA annealing inhibitors, primary screen, biochemical, FRET, single point, set 2; DNA repair protein RAD52 homolog (Homo sapiens), P43351; recombinant RAD52 DNA annealing, FRET fluorescence; 360,000 compounds, 0.46% hits; inhibition, % at 18.7 µM;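 active = every replicate showing at least 50% inhibition; inconclusive = mean inhibition at least 50% but not in every replicate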
N-glyco inh: increase of ERlucT glycosylation luciferase signal, primary screen, N-linked glycosylation inhibitor project, D54 ERlucT cells, luminescence, set 2 | reporter increase, % at 12.5 µM | D54 ERlucT glycosylation luciferase reporter, 24 h; percent of 100 nM tunicamycin response | AID 588692, 2011 | 360,000 compounds, 0.23% hits;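 active = mean luciferase reporter signal, scaled so untreated is 0 and the glycosylation-blocking control 100, at or above a set limit in every replicate; inconclusive = mean reaches the limit but not every replicate does; inactive = mean below the limit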;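 also: luciferase carries N-glycosylation sites so blocking glycosylation raises the light; 0% = median of neutral control wells and 100% = median of 100 nM tunicamycin wells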
RAD54 inh: inhibitors of human RAD54 branch migration, primary screen, biochemical, fluorescence, single point | DNA repair and recombination protein RAD54-like (Homo sapiens), Q92698 | RAD54 Holliday junction branch migration, FAM/BHQ fluorescence | inhibition, % at 10.4 µM | 360,000 compounds, 0.14% hits | AID 602329, 2012;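 active = mean normalized replicate activity at least 40 and at least half of replicates scoring 40 or more; inconclusive = only one of the two criteria met; inactive = mean below 40 and under half of replicates reaching 40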;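 also: 0% = median of neutral control wells and 100% = median of positive control wells; inhibitors cause a drop in the FAM fluorescence signal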
Target sequence (Q92698 whole entry, looked up): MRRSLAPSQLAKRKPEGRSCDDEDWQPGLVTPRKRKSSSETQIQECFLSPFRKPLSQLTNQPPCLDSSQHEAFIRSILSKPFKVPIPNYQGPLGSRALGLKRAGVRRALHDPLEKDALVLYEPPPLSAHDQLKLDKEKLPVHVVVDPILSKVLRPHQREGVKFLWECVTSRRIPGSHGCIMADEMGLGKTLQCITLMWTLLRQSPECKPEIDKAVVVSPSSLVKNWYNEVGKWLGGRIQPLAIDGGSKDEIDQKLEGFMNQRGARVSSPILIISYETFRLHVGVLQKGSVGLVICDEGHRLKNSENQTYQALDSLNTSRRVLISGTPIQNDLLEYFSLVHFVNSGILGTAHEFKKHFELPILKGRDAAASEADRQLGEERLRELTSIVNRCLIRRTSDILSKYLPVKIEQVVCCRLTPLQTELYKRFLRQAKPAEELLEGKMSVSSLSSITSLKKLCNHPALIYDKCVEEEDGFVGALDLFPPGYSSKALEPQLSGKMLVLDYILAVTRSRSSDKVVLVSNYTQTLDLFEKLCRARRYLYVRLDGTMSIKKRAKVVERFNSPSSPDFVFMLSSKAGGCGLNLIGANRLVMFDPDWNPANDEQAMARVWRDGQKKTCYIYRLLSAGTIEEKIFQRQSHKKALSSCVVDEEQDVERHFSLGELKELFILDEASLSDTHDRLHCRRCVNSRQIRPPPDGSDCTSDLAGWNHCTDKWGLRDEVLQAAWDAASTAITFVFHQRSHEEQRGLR
CaV13 ICDI inh: Disruptors of the CACNA1D IQ motif to Ca2+-dependent inactivation inhibitor domain association, primary screening, Förster resonance energy transfer in intact living …. HEK cells, CFP/YFP FRET ICDI-IQ, plate reader, 10 min; percent FRET-ratio fall versus neutral wells. inhibition, % at 12.3 µM. 340,000 compounds, 0.098% hits. AID 743397;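 active = mean replicate inhibition of at least 30% and at least 1% of replicates passing that level; inconclusive = only one of the two criteria is met; inactive = neither criterion is met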;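 also: 0% = median of the neutral control wells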
Rad54 DNA ctr: DNA binding of candidate compounds, dose response, artefact control for RAD54 inhibitor project, biochemical, fluorescence polarization, cherry-pick; shares compounds with RAD54 inh; Acridine orange-DNA displacement, 20 min; AC50, µM (series often up to 35 µM), inactives show at the top dose activity change, negative = DNA binding; 460 compounds, 8% hits;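 active = signal drop giving an AC50 within twice the top valid tested concentration of each sample, actives reach about 35 µM in these data; inactive = activity opposite to expected, plus the rest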;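 also: polarization loss reports compound binding to salmon sperm DNA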
DNA binder FP: DNA-binding compounds via dye displacement, dose response, artefact control for RAD52 inhibitor project, biochemical, fluorescence polarization, cherry-pick; 1,000 compounds, 8% hits; AC50, µM; Salmon sperm DNA/acridine orange FP displacement; AID 652128, 2013; shares compounds with RAD52 anneal inh;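 active = fitted half-maximal concentration for signal loss at or below twice the highest dose tested, in every separate run, actives reach about 64 µM in these data; inconclusive = runs disagree, or flat partial signal loss, or poor fit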
The depositor's hits bear a star; i = inactive; ? = inconclusive; . = not tested or not shown. Compounds with a hit are over-represented: about 0.7% of the library has one in this group of screens.

SMILES	FN deposit inh	RAD52 anneal inh	N-glyco inh	RAD54 inh	CaV13 ICDI inh	DNA binder FP	others
Fc1ccccc1CNC1CN2CCC1CC2 (centres undefined)	0.2	-5.1	2.2	.	-2.6	.
C=C(C)[C@@]12OC3(c4ccccc4)O[C@@H]1C1[C@@H]4O[C@]4(CO)[C@@H](O)[C@]4(O)C(=O)C(C)=C[C@H]4[C@@]1(O3)[C@H](C)[C@H]2OC(=O)/C=C/C=C/c1ccccc1 (some centres undefined)	.	.	52.8*	-1.3	.	.
CS(=O)(=O)N1C[C@@H]2N[C@H](C1)C2c1ccccc1 (some centres undefined)	-3.7	.	.	.	.	.
CC(C)NC(=O)N1C[C@@H]2C(c3ccc(Br)cc3)[C@H](C1)N2C (some centres undefined)	0.9	.	.	.	.	.
Nc1ccc(CCN2CCCC2)cc1	-4.0	94.2*	0.8	?	-6.4	.	Rad54 DNA ctr=5.9%
NCC(O)c1cc(O)c(O)cc1F (centres undefined)	-2.3	91.9*	-1.6	20.6	-5.3	i
COc1cc2c3cc1Oc1c(OC)c(OC)cc4c1[C@H](Cc1ccc(cc1)Oc1cc(ccc1O)C[C@H]3N(C)CC2)N(C)CC4	19.3	58.5*	-10.6	16.0	-11.3	i
ClCCN1CCN(c2ccnc3cc(Cl)ccc23)CC1	-1.2	68.5*	6.1	29.8	-5.2	i
CCN1CCN(c2ccc(N)cc2C)CC1	11.1	99.9*	0.0	.	-2.3	46.7µM*
O=c1[nH]c2ccccc2n1C1CCN(Cc2ccc(-c3[nH]c4cc5ncnc5cc4nc3-c3ccccc3)cc2)CC1	-11.4	53.7*	.	.	-4.3	i
C[C@]1(O)CCC2C3CC[C@@H]4CC(=O)CC[C@]4(C)C3CC[C@@]21C (some centres undefined)	-2.4	-13.1	1.1	.	-4.1	.
Cn1ncnc2c(=O)n(C)c(=O)nc1-2	.	.	-22.7	72.1*	.	.	Rad54 DNA ctr=7.0%
CC=Cc1ccc2n(c1=O)C[C@@H]1[C@@H](CO)[C@H](C(=O)OC)[C@H]2N1CC1CCCC1 (mixture of isomers)	.	6.7	.	.	.	.
CN1CCN(c2ccc(N)c(N3CCN(C)CC3)c2)CC1	.	.	-1.1	.	-4.2	.
CCN1CCN(c2ccc(N)cc2)CC1	8.5	89.8*	1.2	.	-17.6	53.2µM*
Ic1ccccc1CN[C@@H]1C2CCN(CC2)[C@@H]1C(c1ccccc1)c1ccccc1	11.8	62.2*	-1.5	23.8	-5.3	i
Oc1ccc2c3c1O[C@H]1c4[nH]c5c(c4CC4(O)C(C2)N(CC2CC2)CCC314)CC1(O)[C@H]2Cc3ccc(O)c4c3[C@@]1(CCN2CC1CC1)C5O4 (some centres undefined)	.	83.5*	.	.	.	i
O=C(Cc1ccccn1)N1CCCCN2[C@@H](CO)[C@@H](c3ccc(-c4ccccc4)cc3)[C@@H]2C1	.	-13.3	.	0.6	.	.
O=C(Cc1cccnc1)N1CCCCN2[C@H](C1)[C@H](c1ccc(C#CC3(O)CCCC3)cc1)[C@@H]2CO	.	-9.0	.	-6.9	.	.
COC(=O)[C@@H]1C[C@H]1[C@@H](NP(=O)(c1ccccc1)c1ccccc1)c1ccccc1	11.2	5.4	32.0*	4.0	-5.1	.
C/C=C/c1ccc(C2[C@@H]3CN(Cc4cocn4)C[C@H]2N3)cc1 (some centres undefined)	-8.3	56.3*	.	.	.	.
C[C@]1(O)CCC2C3CC[C@H]4C[C@@H](OC(=O)[C@@H](N)CCCCN)CC[C@]4(C)C3CC[C@@]21C (some centres undefined)	-3.4	87.8*	-2.8	60.0*	-5.7	i
Cc1nccc2c1[nH]c1ccccc12	-4.4	9.3	1.0	?	-3.8	.	Rad54 DNA ctr=-8.5%
COc1cc2c(cc1O)[C@@H]1Cc3ccc(OC)c(O)c3CN1CC2	11.9	16.6	10.7	7.5	-6.0	.
CN1[C@@H]2CN(CC(F)(F)F)C[C@H]1C2c1ccc(Br)cc1 (some centres undefined)	3.6	.	.	.	.	.
SMILES	FN deposit inh	RAD52 anneal inh	N-glyco inh	RAD54 inh	CaV13 ICDI inh	DNA binder FP	others
O=c1[nH]c2cc(Cl)ccc2n1C1CCN(Cc2ccc(-c3nc4ccccc4nc3-c3ccccc3)cc2)CC1	-7.8	-16.7	.	.	-6.4	.
CC(=O)N1C[C@@H]2C(c3ccccc3)[C@H](C1)N2CC1CC1 (some centres undefined)	3.0	.	.	.	.	.
COc1cc2c3c(c1OC)Oc1ccc(cc1)C[C@H]1c4c(cc(OC)c(OC)c4Oc4ccc(cc4)C[C@@H]3N(C)CC2)CCN1C	15.3	-22.6	-15.5	-1.6	-3.6	.
COc1cc2c3cc1Oc1cc(ccc1O)C[C@@H]1c4c(cc(OC)c(O)c4Oc4ccc(cc4)C[C@H]3N(C)CC2)CCN1C	-4.9	51.8*	-6.1	31.3	-5.0	i
COC(=O)[C@@H]1[C@@H](CO)[C@@H]2Cn3c(cccc3=O)[C@H]1N2C(=O)C1CCC1	.	-13.6	.	-6.1	.	.
N#Cc1cccc(-c2ccc([C@H]3[C@@H](CO)N4CCCCN(C(=O)Cc5ccccc5)C[C@@H]34)cc2)c1	.	-42.3	.	-3.0	.	.
CC[N+](C)(CC)CCCCOc1ccc2c(c1)C(=O)c1cc(OCCCC[N+](C)(CC)CC)ccc1-2	-2.4	104.7*	2.6	99.5*	-3.5	19.3µM*
COC(=O)[C@H]1C[C@@H]1[C@H](NP(=O)(c1ccccc1)c1ccccc1)c1ccccc1	-13.5	-4.6	0.9	10.4	-10.4	.
C=C1[C@@H](OC(C)=O)[C@]23C[C@@H]1[C@@H](OC(C)=O)CC2[C@]12C4C[C@H]3[C@H]1N(CC)C[C@]4(C)CC[C@@H]2O (some centres undefined)	.	78.3*	-2.1	-12.7	.	i
CN1CCN(c2ccc(N)cc2)CC1	.	.	5.1	96.8*	-6.0	.	Rad54 DNA ctr=-13.8%
COc1cc2c3cc1Oc1cc(ccc1O)C[C@@H]1c4c(cc(OC)c(O)c4Oc4cccc(c4)C[C@@H]3N(C)CC2)CC[N+]1(C)C	0.0	69.5*	2.3	18.6	-4.9	i
CCCCCCCCCCCCCCCC[N+](C)(C)C	-2.6	80.1*	-16.6	44.3	-5.3	?
Oc1ccc(CCN2CCCCC2)cc1	5.5	-82.4	-2.8	-2.1	-5.3	.
CCCNC(=O)[C@H]1[C@H](CO)[C@H]2Cn3c(cccc3=O)[C@H]2N1CC	.	-2.6	.	.	.	.
Oc1ccc2c3c1OC1c4[nH]c5ccccc5c4C[C@@]4(O)C(C2)N(CC2CC2)CC[C@]314 (some centres undefined)	.	-0.1	-2.3	-0.6	.	.
COC(=O)[C@H]1[C@H](CO)[C@H]2Cn3c(ccc(C4=CCCCC4)c3=O)[C@@H]1N2Cc1ccccn1	.	-18.6	.	1.0	.	.
CN1CN(c2ccccc2)C2(CCN(CCCSc3ccccc3NC(=O)/C=C/c3ccccc3)CC2)C1=O	0.7	-8.0	30.4*	.	-5.6	.
O=C(O)[C@H]1[C@H](CO)[C@H]2Cn3c(ccc(-c4cccnc4)c3=O)[C@@H]1N2S(=O)(=O)c1ccccc1F	.	-3.6	.	13.6	.	.
